# Experimental data from ChEMBL document CHEMBL1821567, “Synthesis and glycosidase inhibitory profiles of functionalised morpholines and oxazepanes” (Bioorg Med Chem, 2011).
# Activity calls are given as the source filed them. The calls are words filed in the database; no cut-off is given here.
# Tests used:
# [1] = biological target: T1, Beta-galactosidase/Glucosylceramidase (Bos taurus, UniProt Q58D55+Q2KHZ8); assay: Inhibition of bovine liver beta-glucosidase/beta-galatosidase
# T1 sequence (Q58D55 whole entry): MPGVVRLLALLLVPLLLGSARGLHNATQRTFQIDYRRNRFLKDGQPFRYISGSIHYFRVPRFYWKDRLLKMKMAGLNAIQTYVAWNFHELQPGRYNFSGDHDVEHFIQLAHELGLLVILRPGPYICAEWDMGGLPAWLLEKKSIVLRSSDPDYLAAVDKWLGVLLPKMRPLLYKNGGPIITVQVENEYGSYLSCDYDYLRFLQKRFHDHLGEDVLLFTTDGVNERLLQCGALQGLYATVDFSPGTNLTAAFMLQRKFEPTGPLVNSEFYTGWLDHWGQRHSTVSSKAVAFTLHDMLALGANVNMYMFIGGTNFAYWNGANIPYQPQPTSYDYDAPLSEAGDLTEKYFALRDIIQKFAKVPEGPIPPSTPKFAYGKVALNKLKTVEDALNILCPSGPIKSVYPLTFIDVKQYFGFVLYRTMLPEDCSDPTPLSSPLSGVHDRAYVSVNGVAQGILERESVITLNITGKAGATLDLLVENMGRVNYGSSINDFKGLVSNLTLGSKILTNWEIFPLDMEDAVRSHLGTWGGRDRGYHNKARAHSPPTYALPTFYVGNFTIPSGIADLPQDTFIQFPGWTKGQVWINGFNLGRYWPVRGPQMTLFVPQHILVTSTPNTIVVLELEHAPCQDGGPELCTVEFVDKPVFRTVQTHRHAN
# T1 sequence (Q2KHZ8 whole entry): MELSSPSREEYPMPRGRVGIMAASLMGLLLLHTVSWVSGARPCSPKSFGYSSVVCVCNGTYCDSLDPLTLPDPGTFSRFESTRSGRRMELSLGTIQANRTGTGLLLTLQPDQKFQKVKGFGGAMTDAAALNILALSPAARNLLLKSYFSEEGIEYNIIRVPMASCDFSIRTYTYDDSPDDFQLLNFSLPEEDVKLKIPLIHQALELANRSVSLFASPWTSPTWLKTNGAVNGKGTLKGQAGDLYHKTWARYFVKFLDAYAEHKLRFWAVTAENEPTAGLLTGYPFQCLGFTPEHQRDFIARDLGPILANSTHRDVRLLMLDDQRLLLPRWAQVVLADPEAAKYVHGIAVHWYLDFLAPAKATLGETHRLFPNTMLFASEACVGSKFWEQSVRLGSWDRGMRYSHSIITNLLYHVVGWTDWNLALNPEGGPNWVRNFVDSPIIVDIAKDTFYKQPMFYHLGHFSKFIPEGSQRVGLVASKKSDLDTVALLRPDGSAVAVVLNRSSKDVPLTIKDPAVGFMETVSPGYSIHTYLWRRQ
# [2] = Inhibition of alpha-glucosidase
# [3] = biological target: T2, Lysosomal acid glucosylceramidase (Homo sapiens, UniProt P04062); assay: Uncompetitive inhibition of human beta-glucosidase by Michaelis-Menten kinetics analysis
# T2 sequence (P04062 whole entry): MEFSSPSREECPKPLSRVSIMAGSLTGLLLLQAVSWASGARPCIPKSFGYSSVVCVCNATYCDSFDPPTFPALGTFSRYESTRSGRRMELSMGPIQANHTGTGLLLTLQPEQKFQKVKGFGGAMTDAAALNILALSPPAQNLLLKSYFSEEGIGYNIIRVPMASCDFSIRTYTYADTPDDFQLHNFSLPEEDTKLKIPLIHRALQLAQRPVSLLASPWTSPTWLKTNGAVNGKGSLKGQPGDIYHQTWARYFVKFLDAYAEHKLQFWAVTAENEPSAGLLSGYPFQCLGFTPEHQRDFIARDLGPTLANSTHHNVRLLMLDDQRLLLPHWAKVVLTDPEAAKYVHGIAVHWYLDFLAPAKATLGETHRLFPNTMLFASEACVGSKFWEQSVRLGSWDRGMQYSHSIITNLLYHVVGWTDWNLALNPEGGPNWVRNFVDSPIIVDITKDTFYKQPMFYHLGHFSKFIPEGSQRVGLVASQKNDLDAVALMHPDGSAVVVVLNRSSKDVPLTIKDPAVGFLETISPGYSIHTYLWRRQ
# [4] = Inhibition of lysosomal alpha-glucosidase
# [5] = Inhibition of lysosomal beta-glucosidase; conditions: concentration not given here
# How it was run: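 Enzyme and test solution (or water for controls) were pre-incubated at 27 °C for 10–20 min. Substrate was then added and incubated at 27 °C for 10–20 min. The reaction was stopped with glycine solution and absorbance read at 405 nm. Wells were in triplicate with triplicate controls. Results are % inhibition at 1 mg/ml at optimal pH.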
# [6] = Inhibition of lysosomal alpha-glucosidase
# Saccharomyces cerevisiae = assay: Inhibition of Saccharomyces cerevisiae alpha-D-glucosidase at 1 mg/ml after 10 to 20 mins
# How it was run: (§1)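 Enzyme was pre-incubated with test solution at 1 mg/ml, or dH2O for controls, for 10–20 min at 27 °C. Substrate was added and incubation continued for the same time at 27 °C. The reaction was stopped with glycine solution and read at 405 nm. Each sample and control ran in three wells at the enzyme's optimal pH. Values are % inhibition.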
# [7] = test system: Geobacillus stearothermophilus; assay: Inhibition of Bacillus stearothermophilus alpha-D-glucosidase at 1 mg/ml after 10 to 20 mins; how it was run: as §1
# Oryza sativa = assay: Inhibition of rice alpha-D-glucosidase at 1 mg/ml after 10 to 20 mins; how it was run: as §1
# Prunus = assay: Inhibition of almond beta-D-glucosidase at 1 mg/ml after 10 to 20 mins; how it was run: as §1
# Canavalia ensiformis = assay: Inhibition of jack bean alpha-D-mannosidase at 1 mg/ml after 10 to 20 mins; how it was run: as §1
# Cellulomonas fimi = assay: Inhibition of Cellulomonas fimi beta-D-mannosidase at 1 mg/ml after 10 to 20 mins; how it was run: as §1
# Bos taurus = species: Bos taurus; assay: Inhibition of bovine kidney N-acetyl-beta-D-glucosaminidase at 1 mg/ml after 10 to 20 mins; how it was run: as §1
# [8] = biological target: Alpha-galactosidase (Coffea arabica) (UniProt Q42656); assay: Inhibition of green coffee beans alpha-D-galactosidase at 1 mg/ml after 10 to 20 mins; how it was run: as §1
# [9] = biological target: T3, Beta-galactosidase (Bos taurus) (UniProt Q58D55); assay: Inhibition of bovine kidney beta-D-galactosidase at 1 mg/ml after 10 to 20 mins; how it was run: as §1
# T3 sequence (whole entry): T1 sequence (Q58D55 whole entry)
# Penicillium decumbens = assay: Inhibition of Penicillium decumbens naringinase at 1 mg/ml after 10 to 20 mins; how it was run: as §1
# Beta-galactosidase = biological target: T4, Beta-galactosidase (Bos taurus, UniProt Q58D55); assay: Inhibition of bovine kidney beta-D-galactosidase after 10 to 20 mins
# T4 sequence (Q58D55 whole entry): T1 sequence (Q58D55 whole entry)
# How it was run: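 Bovine kidney β-D-galactosidase was pre-incubated with test solution, or dH2O for controls, for 10–20 min at 27 °C. Substrate was added for a further 10–20 min at 27 °C, then glycine solution, and absorbance at 405 nm. Wells were run in triplicate. Ki and inhibition mode came from Lineweaver–Burk double-reciprocal slopes.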
# Alpha-galactosidase (Coffea arabica), sequence (Q42656 16-378 limits assumed): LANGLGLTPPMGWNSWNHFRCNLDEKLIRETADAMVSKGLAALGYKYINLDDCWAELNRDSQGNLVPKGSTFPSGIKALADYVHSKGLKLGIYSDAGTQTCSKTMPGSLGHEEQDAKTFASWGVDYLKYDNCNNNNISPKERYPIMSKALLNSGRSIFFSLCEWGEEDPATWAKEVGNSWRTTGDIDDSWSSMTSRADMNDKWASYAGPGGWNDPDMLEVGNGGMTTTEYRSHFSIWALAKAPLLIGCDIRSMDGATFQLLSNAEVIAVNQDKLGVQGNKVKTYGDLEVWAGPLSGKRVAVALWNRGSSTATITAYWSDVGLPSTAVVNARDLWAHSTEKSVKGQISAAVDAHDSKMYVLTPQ
compound,measurement,setting,value
O[C@@H]1[C@H](O)[C@H](O)[C@@]2(O)CO[C@H]1N2C(=S)Nc1ccccc1,Ki,[1],750 µM
OC[C@H]1CNC[C@@H](O)[C@@H]1O,INH,[2],86 µM
O[C@@H]1[C@@H](O)[C@H](O)[C@@]2(O)CO[C@H]1N2C(=S)Nc1ccccc1,Ki,[1],2.5 µM
O[C@@H]1[C@@H](O)[C@H](O)[C@@]2(O)CO[C@H]1N2,Ki,[1],45 µM
OCCC(O)CN1CCOCC1 (centres undefined),Ki,[3],640 µM
O=C(Nc1ccccc1)N1[C@@H]2OC[C@]1(O)[C@@H](O)[C@@H](O)[C@H]2O,Ki,[1],68 µM
O[C@H]1[C@H](O)[C@@H](O)CN2CC[C@H](O)[C@H]12 [CASTANOSPERMINE],Ki,[4],0.1 µM
same,inhibition,[4]; concentration not given here,100%
same,inhibition,[5],96%
same,Ki,[6],0.1 µM
O=C(Nc1ccccc1)N1[C@@H]2OC[C@]1(O)[C@@H](O)[C@H](O)[C@H]2O,Ki,[1],30 µM
CO[C@@H]1CN(C)C[C@@H](CO)O1,inhibition,Saccharomyces cerevisiae,24%
same,inhibition,[7],inactive
same,inhibition,Oryza sativa,inactive
same,inhibition,Prunus,inactive
same,inhibition,Canavalia ensiformis,inactive
same,inhibition,Cellulomonas fimi,inactive
same,inhibition,Bos taurus,inactive
same,inhibition,[8],inactive
same,inhibition,[9],48%
same,inhibition,Penicillium decumbens,inactive
same,IC50,Beta-galactosidase,88.6 µM
same,Ki,Beta-galactosidase,126 µM
OCCN1CCOCC1,Ki,[3],620 µM
